Converted amounts (≈) assume the structure as drawn.
Tests used:
[1] = Intrinsic clearance in human liver microsomes assessed per mg of protein; assay type: ADME; conditions: read-out: CLH
Outline: (§1)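 Compound incubated with liver microsomes (human for line 2, rat for line 3) and its concentration followed at up to 8 successive time points. Intrinsic pseudo-first-order decay rate constant (Clint) taken from linear regression of those concentrations and normalised to microsomal protein. Upper and lower bounds are 95% confidence levels from the regression.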

[2] = Intrinsic clearance in rat liver microsomes assessed per mg of protein; assay type: ADME; conditions: read-out: CLH; outline: as §1
[3] = Lipophilicity, Log P of the compound; assay type: physicochemical; conditions: octanol/water
[4] = Aqueous solubility of the compound at pH 6.5; assay type: physicochemical

Row | SMILES | microsomal CLint [1] [µL/min/mg] | microsomal CLint [2] [µL/min/mg] | logP [3] | solubility [4] [µM]
1 | FC(F)CCc1c[nH]c2ccccc12 | 372 | 294 | 2.9 | –
2 | FCCCc1c[nH]c2ccccc12 | – | – | 2.8 | –
3 | FC[C@@H](F)[C@H](F)Cc1c[nH]c2ccccc12 (racemic) | – | – | 2.7 | –
4 | FC[C@H](F)[C@H](F)Cc1c[nH]c2ccccc12 (racemic) | – | – | 2.7 | –
5 | C[C@H](F)[C@H](F)Cc1c[nH]c2ccccc12 (racemic) | – | – | 2.8 | –
6 | CCCc1c[nH]c2ccccc12 | 513 | 182 | 3.3 | 200 (≈ 31.8 µg/mL)
7 | FCC(F)Cc1c[nH]c2ccccc12 (stereo unspecified) | 212 | 142 | 2.5 | > 1720
8 | C[C@@H](F)[C@H](F)Cc1c[nH]c2ccccc12 (racemic) | – | – | 2.8 | –
9 | FC(F)(F)CCc1c[nH]c2ccccc12 | 410 | 290 | 3.1 | 30 (≈ 6.4 µg/mL)
10 | CCC(F)(F)Cc1c[nH]c2ccccc12 | 271 | 644 | 3.1 | 182 (≈ 38.1 µg/mL)
11 | CC(F)(F)CCc1c[nH]c2ccccc12 | 321 | 584 | 3 | 115 (≈ 24.1 µg/mL)
12 | FCC(F)CCc1c[nH]c2ccccc12 (stereo unspecified) | 245 | 492 | 2.8 | 277 (≈ 58 µg/mL)
13 | CC(F)(F)Cc1c[nH]c2ccccc12 | 508 | 226 | 2.8 | 820 (≈ 160 µg/mL)
